Assay results: ChEMBL document CHEMBL4325893, “Synthesis and antibacterial profiles of targeted triclosan derivatives” (2019)
Values after ≈ are worked out from the molar mass of the structure shown.

Tests used:
[1] = tested on: Staphylococcus haemolyticus; assay: Antibacterial activity against Staphylococcus haemolyticus OCC 2223 after 18 hrs; format: functional; details: OCC 2223, 18 h
Outline: (§1)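 Broth microdilution in Nutrient Broth No. 2. Ethanol stocks were diluted in broth to 0.01–128 µg/ml for triclosan and 0.25–256 µg/ml for glycosides. Overnight 37°C NB2 cultures were diluted 1 in 10^4 in saline and added to the wells. Plates were incubated at 37°C with OD read every 15 min after agitation. MIC was the lowest concentration giving no OD increase at 18 h.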

[2] = Antibacterial activity against Salmonella enterica subspecies enterica serotype Dublin OCC 627 after 18 hrs; format: functional, Salmonella enterica subsp. enterica serovar Dublin; details: OCC 627, 18 h
Outline: (§2)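 Broth microdilution in Nutrient Broth No. 2; stocks in ethanol diluted to 0.01–128 µg/ml (triclosan) or 0.25–256 µg/ml (glycosides). Overnight 37 °C NB2 cultures diluted 1 in 10^4 in saline and added to the dilutions. Incubation at 37 °C with agitation, OD read every 15 min; MIC is the lowest concentration preventing any OD rise after 18 h.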

Staphylococcus aureus [3] = assay: Antibacterial activity against Staphylococcus aureus NCTC 13758 after 18 hrs; format: functional; details: NCTC 13758, 18 h; outline: as §2
[4] = tested on: Salmonella enterica subsp. enterica serovar Abony; assay: Antibacterial activity against Salmonella enterica subspecies enterica serotype Abony NCTC 6017 after 18 hrs; format: functional; details: NCTC 6017, 18 h; outline: as §2
Klebsiella aerogenes = assay: Antibacterial activity against Klebsiella aerogenes NCTC 8167 after 18 hrs; format: functional; details: NCTC 8167, 18 h; outline: as §2
Staphylococcus aureus [5] = assay: Antibacterial activity against Staphylococcus aureus ATCC 9144 after 18 hrs; format: functional; details: ATCC 9144, 18 h; outline: as §2
[6] = tested on: Staphylococcus epidermidis; assay: Antibacterial activity against Staphylococcus epidermidis ATCC 14990 after 18 hrs; format: functional; details: ATCC 14990, 18 h; outline: as §2
[7] = tested on: Staphylococcus epidermidis; assay: Antibacterial activity against Staphylococcus epidermidis 155 after 18 hrs; format: functional; details: Staphylococcus epidermidis, 155, 18 h; outline: as §2
[8] = Antibacterial activity against Salmonella enterica subspecies enterica serotype Poona NCTC 4840 after 18 hrs; format: functional, Salmonella enterica subsp. enterica serovar Poona; details: NCTC 4840, 18 h; outline: as §2
Escherichia coli [9] = assay: Antibacterial activity against Escherichia coli ATCC 35218 after 18 hrs; format: functional; details: ATCC 35218, 18 h; outline: as §2
Proteus mirabilis = assay: Antibacterial activity against Proteus mirabilis ATCC 12453 after 18 hrs; format: functional; details: ATCC 12453, 18 h; outline: as §2
Salmonella enteritidis = assay: Antibacterial activity against Salmonella enterica subspecies enterica serotype Enteritidis 13076 after 18 hrs; format: functional, Salmonella enterica subsp. enterica serovar Enteritidis; details: Salmonella enterica, 13076, 18 h; outline: as §2
Bacillus cereus = assay: Antibacterial activity against Bacillus cereus ATCC 14579 after 18 hrs; format: functional; details: ATCC 14579, 18 h; outline: as §2
[10] = Antibacterial activity against Enterobacter cloacae ATCC 13047 after 18 hrs; format: functional, Enterobacter cloacae subsp. cloacae; details: ATCC 13047, 18 h; outline: as §2
Citrobacter freundii = assay: Antibacterial activity against Citrobacter freundii 8090 after 18 hrs; format: functional; details: Citrobacter freundii, 8090, 18 h; outline: as §2
[11] = tested on: Staphylococcus epidermidis; assay: Antibacterial activity against Staphylococcus epidermidis ATCC 12228 after 18 hrs; format: functional; details: ATCC 12228, 18 h; outline: as §2
Enterococcus faecalis [12] = assay: Antibacterial activity against Enterococcus faecalis ATCC 29212 after 18 hrs; format: functional; details: ATCC 29212, 18 h; outline: as §2
Escherichia coli [13] = assay: Antibacterial activity against Escherichia coli 700728 after 18 hrs; format: functional; details: Escherichia coli, 700728, 18 h; outline: as §2
Enterococcus faecalis [14] = assay: Antibacterial activity against Enterococcus faecalis ATCC 33186 after 18 hrs; format: functional; details: ATCC 33186, 18 h; outline: as §2
[15] = Antibacterial activity against Salmonella enterica subspecies enterica serotype Nottingham NCTC 7832 after 18 hrs; format: functional, Salmonella enterica subsp. enterica serovar Nottingham; details: NCTC 7832, 18 h; outline: as §2
Proteus vulgaris = assay: Antibacterial activity against Proteus vulgaris OCC 195 after 18 hrs; format: functional; details: OCC 195, 18 h; outline: as §2
Klebsiella pneumoniae = assay: Antibacterial activity against Klebsiella pneumoniae ATCC 10031 after 18 hrs; format: functional; details: ATCC 10031, 18 h; outline: as §2
Escherichia coli [16] = assay: Antibacterial activity against Escherichia coli ATCC 10536 after 18 hrs; format: functional; details: ATCC 10536, 18 h; outline: as §2
Bacillus subtilis = assay: Antibacterial activity against Bacillus subtilis NCTC 10073 after 18 hrs; format: functional; details: NCTC 10073, 18 h; outline: as §2
Streptococcus agalactiae = assay: Antibacterial activity against Streptococcus agalactiae OCC 182 after 18 hrs; format: functional; details: OCC 182, 18 h; outline: as §1
Enterococcus faecium = assay: Antibacterial activity against Enterococcus faecium ATCC 19434 after 18 hrs; format: functional; details: ATCC 19434, 18 h; outline: as §2
Streptococcus pneumoniae = assay: Antibacterial activity against Streptococcus pneumoniae ATCC 49619 after 18 hrs; format: functional; details: ATCC 49619, 18 h; outline: as §1
Staphylococcus aureus [17] = assay: Antibacterial activity against Staphylococcus aureus ATCC 29213 after 18 hrs; format: functional; details: ATCC 29213, 18 h; outline: as §2

- MIC [2]: 2 to 8 µg/mL (≈ 4.43 to 17.7 µM)
- MIC (Staphylococcus aureus [3]): 1 µg/mL (≈ 2.21 µM)
- MIC [4]: 2 to 8 µg/mL (≈ 4.43 to 17.7 µM)
- MIC (Klebsiella aerogenes): 2 µg/mL (≈ 4.43 µM)
- MIC (Staphylococcus aureus [5]): 1 µg/mL (≈ 2.21 µM)
- MIC [6]: 1 µg/mL (≈ 2.21 µM)
- MIC [7]: 1 µg/mL (≈ 2.21 µM)
- MIC [8]: 2 to 8 µg/mL (≈ 4.43 to 17.7 µM)
- MIC (Escherichia coli [9]): 2 to 8 µg/mL (≈ 4.43 to 17.7 µM)
- MIC (Proteus mirabilis): 2 µg/mL (≈ 4.43 µM)
- MIC (Salmonella enteritidis): 2 to 8 µg/mL (≈ 4.43 to 17.7 µM)
- MIC (Bacillus cereus): 128 µg/mL (≈ 283 µM)
- MIC [10]: 1 µg/mL (≈ 2.21 µM)
- MIC (Citrobacter freundii): 4 µg/mL (≈ 8.86 µM)
- MIC [11]: 1 µg/mL (≈ 2.21 µM)
- MIC (Enterococcus faecalis [12]): 128 µg/mL (≈ 283 µM)
- MIC (Escherichia coli [13]): 2 to 8 µg/mL (≈ 4.43 to 17.7 µM)
- MIC (Enterococcus faecalis [14]): 128 µg/mL (≈ 283 µM)
- MIC [15]: 2 to 8 µg/mL (≈ 4.43 to 17.7 µM)
- MIC (Proteus vulgaris): 4 µg/mL (≈ 8.86 µM)
- MIC (Klebsiella pneumoniae): 1 µg/mL (≈ 2.21 µM)
- MIC (Escherichia coli [16]): 2 to 8 µg/mL (≈ 4.43 to 17.7 µM)
- MIC (Bacillus subtilis): 32 µg/mL (≈ 70.8 µM)
- MIC (Streptococcus agalactiae): 128 µg/mL (≈ 283 µM)
- MIC (Enterococcus faecium): 256 µg/mL (≈ 567 µM)
- MIC (Streptococcus pneumoniae): 32 µg/mL (≈ 70.8 µM)
- MIC (Staphylococcus aureus [17]): 1 µg/mL (≈ 2.21 µM)
Compound: OC[C@H]1O[C@H](Oc2cc(Cl)ccc2Oc2ccc(Cl)cc2Cl)[C@H](O)[C@@H](O)[C@@H]1O
- MIC [1]: 1 µg/mL (≈ 2.21 µM)
